Reference: ChEMBL document CHEMBL4732118, “Discovery of indazole-pyridinone derivatives as a novel class of potent and selective MNK1/2 kinase inhibitors that protecting against endotoxin-induced septic shock” (Eur J Med Chem, 2021)
Converted amounts (≈) assume the structure as drawn.

Key:
[1] = Kinetic solubility of compound in pH 7.4 Soerensen's buffer at 500 uM measured after […] by UV-VIS absorption spectrophotometry; format: physicochemical; settings: time 1.5 hrs, read-out: Kinetic_solubility
[2] = Kinetic solubility of compound in water at 500 uM measured after […] by UV-VIS absorption spectrophotometry; format: physicochemical; settings: time 1.5 hrs, read-out: Kinetic_solubility
[3] = Tmax in CD-1 mouse at 5 mg/kg, po by LC-MS analysis; format: ADME, organism-based; settings: in vivo
How it was run: (§1)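 Female CD-1 mice, 5 weeks old, 3 animals per time point. Compound dissolved in DMSO, diluted in Captisol, given p.o. at 5 mg/kg or i.v. at 2 mg/kg. Animals sacrificed at 5, 15 and 30 min and 1, 2, 4, 7 and 24 h. Plasma precipitated with cold acetonitrile and quantified by LC-MS/MS (SRM, positive H-ESI) against a blank mouse plasma calibration curve.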

[4] = Cmax in CD-1 mouse at 5 mg/kg, po by LC-MS analysis; format: ADME, organism-based; design: route oral, dose 5 mg/kg; settings: in vivo
How it was run: (§2)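 Female CD-1 mice, 5 weeks old, 3 per time point. Dosed at 10 µl/g, DMSO solution diluted in Captisol, p.o. 5 mg/kg or i.v. 2 mg/kg. Sacrifice at 5, 15, 30 min and 1, 2, 4, 7, 24 h. Plasma acetonitrile-precipitated, quantified by LC-MS/MS (C18, positive H-ESI, SRM) against a calibration curve in blank mouse plasma.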

[5] = AUC (0 to t) in CD-1 mouse at 5 mg/kg, po by LC-MS analysis; format: ADME, organism-based; design: dose 5 mg/kg; settings: in vivo; how it was run: as §2
[6] = AUC (0 to infinity) in CD-1 mouse at 5 mg/kg, po by LC-MS analysis; format: ADME, organism-based; design: time infinity, route oral, dose 5 mg/kg; settings: in vivo; how it was run: as §2
[7] = Oral bioavailability in CD-1 mouse at 5 mg/kg by LC-MS analysis; format: ADME, organism-based; settings: in vivo; how it was run: as §1
[8] = Tmax in CD-1 mouse at 2 mg/kg, iv by LC-MS analysis; format: ADME, organism-based; settings: in vivo; how it was run: as §1
[9] = Cmax in CD-1 mouse at 2 mg/kg, iv by LC-MS analysis; format: ADME, organism-based; design: route intravenous, dose 2 mg/kg; settings: in vivo; how it was run: as §2
[10] = AUC (0 to t) in CD-1 mouse at 2 mg/kg, iv by LC-MS analysis; format: ADME, organism-based; design: dose 2 mg/kg; settings: in vivo; how it was run: as §2
[11] = AUC (0 to infinity) in CD-1 mouse at 2 mg/kg, iv by LC-MS analysis; format: ADME, organism-based; design: route intravenous, time infinity, dose 2 mg/kg; settings: in vivo; how it was run: as §2

SMILES: Nc1n[nH]c2cc(-c3ccc(=O)n(Cc4cccc(Cl)c4)c3)ccc12
- solubility kinetic at […], 500 µM [1]: 172 µM (≈ 60.3 µg/mL)
- solubility kinetic at […], 500 µM [2]: 275 µM (≈ 96.5 µg/mL)
- Tmax [3]: 15 min
- Cmax [4]: 1050 ng/mL
- AUCt [5]: 2150 ng·h/mL
- AUC [6]: 2410 ng·h/mL
- bioavailability [7]: 100%
- Tmax [8]: 4.8 min
- Cmax [9]: 1490 ng/mL
- AUCt [10]: 834 ng·h/mL
- AUC [11]: 855 ng·h/mL

SMILES: Nc1n[nH]c2cc(-c3ccc(=O)n(Cc4ccccc4F)c3)ccc12
- solubility kinetic at […], 500 µM [1]: 466 µM (≈ 156 µg/mL)
- solubility kinetic at […], 500 µM [2]: > 500 µM
- Tmax [3]: 15 min
- Cmax [4]: 335 ng/mL
- AUCt [5]: 517 ng·h/mL
- AUC [6]: 674 ng·h/mL
- bioavailability [7]: 33%
- Tmax [8]: 4.8 min
- Cmax [9]: 1670 ng/mL
- AUCt [10]: 629 ng·h/mL
- AUC [11]: 677 ng·h/mL
